# According to ChEMBL document CHEMBL3232876, “Novel R-(+)-limonene-based thiosemicarbazones and their antitumor activity against human tumor cell lines” (Eur J Med Chem, 2014):
# Calls of active or inactive are those of the source. The rule behind the calls is not given here.
# Tests used:
# PC-3 [1] = assay: Cytotoxicity against human PC3 cells assessed as cell death after 48 hrs by sulforhodamine B assay; assay type: functional
# In short: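 NCI-supplied tumour cells in RPMI 1640 with 5% fetal bovine serum; experimental cultures also had penicillin:streptomycin. Cells were exposed for 48 h to four 10-fold concentrations (0.25 to 250 […]), with readings at time zero and at 48 h. LC50 (concentration giving 50% cell death) came from sigmoidal regression of concentration–response curves.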
# Vero = assay: (§1) Growth inhibition of African green monkey Vero cells after 48 hrs by sulforhodamine B assay; assay type: cell-based; conditions: chlorocebus sabaeus, vero, 48 h
# In short: (§2)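 Tumour lines from NCI and Vero from the Rio de Janeiro Cell Bank, grown in RPMI 1640 with 5% fetal bovine serum, with penicillin:streptomycin added to experimental cultures. Each compound was tested at four 10-fold dilutions; sulforhodamine B staining at time zero and 48 h. Proliferation was calculated against T0 and drug-free controls, and GI50 came from sigmoidal regression of the concentration-response curves. Representative experiment in triplicate.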
# [2] = as §1; assay type: cell-based; conditions: chlorocebus sabaeus, Vero cells; in short: as §2
# [3] = Growth inhibition of human OVCAR3 cells after 48 hrs by sulforhodamine B assay; assay type: functional; conditions: OVCAR-3, 48 h; in short: as §2
# PC-3 [4] = assay: Growth inhibition of human PC3 cells after 48 hrs by sulforhodamine B assay; assay type: functional; conditions: PC-3, 48 h; in short: as §2
# [5] = Growth inhibition of human UACC62 cells after 48 hrs by sulforhodamine B assay; assay type: functional; conditions: UACC-62, 48 h; in short: as §2
# MCF7 = assay: Growth inhibition of human MCF7 cells after 48 hrs by sulforhodamine B assay; assay type: functional; conditions: MCF7, 48 h; in short: as §2
# HT-29 = assay: Growth inhibition of human HT-29 cells after 48 hrs by sulforhodamine B assay; assay type: functional; conditions: HT-29, 48 h; in short: as §2
# [6] = Growth inhibition of human NCI-ADR-RES cells after 48 hrs by sulforhodamine B assay; assay type: functional; in short: as §2
# U-251 = assay: Growth inhibition of human U251 cells after 48 hrs by sulforhodamine B assay; assay type: functional; conditions: U-251, 48 h; in short: as §2
# NCI-H460 = assay: Growth inhibition of human NCI-H460 cells after 48 hrs by sulforhodamine B assay; assay type: functional; conditions: NCI-H460, 48 h; in short: as §2
# 786-0 = assay: Growth inhibition of human 786-0 cells after 48 hrs by sulforhodamine B assay; assay type: functional; conditions: 786-0, 48 h; in short: as §2
# K562 = assay: Growth inhibition of human K562 cells after 48 hrs by sulforhodamine B assay; assay type: functional; conditions: K562, 48 h; in short: as §2
# [7] = Ratio of compound GI50 to paclitaxel GI50 for African green monkey Vero cells; assay type: ADME, cell-based; conditions: chlorocebus sabaeus, read-out: RatioGI50
SMILES,TGI (Vero) [µM],GI50 at 48 h [2] [µM],GI50 [3] [µM],TGI [3] [µM],GI50 (PC-3 [4]) [nM],TGI (PC-3 [4]) [µM],GI50 [5] [µM],TGI [5] [µM],GI50 (MCF7) [µM],TGI (MCF7) [µM],GI50 (HT-29) [µM],TGI (HT-29) [µM],GI50 [6] [µM],TGI [6] [µM],GI50 (U-251) [µM],TGI (U-251) [µM],GI50 (NCI-H460) [µM],TGI (NCI-H460) [µM],GI50 (786-0) [µM],TGI (786-0) [µM],further results
CC1=CC[C@H](C(C)(C)NC(=S)N/N=C/c2ccccc2[N+](=O)[O-])CC1,> 100,21.6,8.5,25.8,1700,6.4,10.6,92.2,1.2,94.7,7.9,70.8,19.2,> 100,20.2,> 100,5,32.7,68.5,> 100,Activity (PC-3 [1]): Active; GI50 (K562): 0.3 µM; TGI (K562): > 100 µM
CC1=CC[C@H](C(C)(C)NC(=S)N/N=C/c2ccccc2)CC1,> 100,20.5,8.7,20.6,1300,5.7,31.6,> 100,8.4,84.4,8.8,22.2,> 100,> 100,26.3,71.4,13,53.9,9.9,67,Activity (PC-3 [1]): Active; GI50 (K562): 6.3 µM; TGI (K562): 47.6 µM
COc1ccc(/C=N/NC(=S)NC(C)(C)[C@H]2CC=C(C)CC2)cc1,70.1,12.2,7.9,21.2,< 40,1.2,13.3,70.4,31.2,37.7,8.4,33.6,43.8,50.4,11.4,71.9,22.5,47.8,8.9,29.6,Activity (PC-3 [1]): Active; GI50 (K562): 1.5 µM; TGI (K562): 30.7 µM
CC1=CC[C@H](C(C)(C)NC(=S)N/N=C/c2ccc(N(C)C)cc2)CC1,> 100,75.6,> 100,> 100,< 40,< 0.7,45.1,> 100,26.8,> 100,46.5,> 100,> 100,> 100,57.7,> 100,53.4,> 100,87,> 100,Activity (PC-3 [1]): Active; GI50 (K562): 22.6 µM; TGI (K562): > 100 µM
CC1=CC[C@H](C(C)(C)NC(=S)N/N=C/c2ccccc2O)CC1,11.2,3.1,5.5,11.8,< 40,0.9,2.8,10.8,2.2,17.5,10.9,16.6,3.7,10.9,6.4,10.6,1.9,8.4,4.6,12.1,"CC50 (PC-3 [1]; PC-3, 48 h, read-out: LC50 (the source's name)): 12.3 µM; selectivity ratio [7]: 100; GI50 (K562): 0.8 µM; TGI (K562): > 100 µM"
COc1ccc(/C(C)=N/NC(=S)NC(C)(C)[C@H]2CC=C(C)CC2)cc1,> 100,> 100,74.9,> 100,83600,> 100,95.3,> 100,5,> 100,18.7,> 100,> 100,> 100,43.4,> 100,90.6,> 100,> 100,> 100,GI50 (K562): 54 µM; TGI (K562): > 100 µM
CC1=CC[C@H](C(C)(C)NC(=S)N/N=C/c2ccc(C)cc2)CC1,> 100,81.4,67.2,> 100,< 40,0.9,75.9,> 100,15.2,93.6,20.2,94.5,78.5,> 100,89.2,> 100,75.7,> 100,87.2,> 100,GI50 (K562): 1.6 µM; TGI (K562): 56.8 µM
CC1=CC[C@H](C(C)(C)NC(=S)N/N=C/c2ccccc2Cl)CC1,> 100,74.6,15.1,83.6,50,0.7,19.3,98,11,98.3,71.3,> 100,75,> 100,80.6,> 100,64.5,81,85.5,> 100,GI50 (K562): 5.6 µM; TGI (K562): 66.2 µM
CC1=CC[C@H](C(C)(C)NC(=S)N/N=C/c2cccc(Cl)c2)CC1,> 100,14.8,13.6,80.5,600,6.6,9,39.8,8,61,7.9,53,67.5,> 100,7.9,35.8,1.4,21.4,9.2,26.9,GI50 (K562): 5.4 µM; TGI (K562): > 100 µM
CC1=CC[C@H](C(C)(C)NC(=S)N/N=C/c2cccs2)CC1,13.4,10.1,13.1,35.1,17800,62.8,2.6,19,4.8,11.5,17.8,57.8,13.6,41,13.5,27.4,10.8,20.8,11.5,26.7,GI50 (K562): 17.6 µM; TGI (K562): > 100 µM
CC1=CC[C@H](C(C)(C)NC(=S)N/N=C/c2cccc([N+](=O)[O-])c2)CC1,> 100,> 100,> 100,> 100,9500,88,> 100,> 100,> 100,> 100,0.6,21.9,> 100,> 100,> 100,> 100,> 100,> 100,> 100,> 100,GI50 (K562): 45.6 µM; TGI (K562): > 100 µM
